{"source": "paper PMC3082038", "about": "(Cancer Chemotherapy and Pharmacology, 2010)", "key": {"[1]": {"test": "Plasma pharmacokinetics of TSU-68 in phase I patients", "type": "in vivo, human", "details": "for AUC / AUC(0-t) / Cmax / half-life / Tmax: human, plasma, oral; for AUC(0-t): 500 mg/m2, AUC0–t; for AUC(0-t) / Cmax / Tmax: b.i.d. after meal; for Cmax: 500 mg/m2, C max; for half-life: 500 mg/m2, T 1/2, b.i.d. after meal; for Tmax: 500 mg/m2, T max"}, "[2]": {"test": "Urinary excretion of TSU-68", "type": "in vivo, human", "details": "all dose levels", "method_in_brief": "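Urine was collected in 0–12 h (b.i.d.) or 0–6/0–12 h (t.i.d.) intervals after selected doses, plus pre-dose and up to 24 h after the final sampled dose. Drug was measured by validated HPLC-UV (LLOQ 0.1 μg/ml), and excretion was expressed as % of dose.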"}, "solid tumors": {"tested_on": "solid tumors", "test": "Antitumor effect", "type": "in vivo, human"}, "plasma VEGF": {"tested_on": "plasma VEGF", "test": "Angiogenesis-related factor: plasma VEGF", "type": "in vivo, human", "method_in_brief": "(§1)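 Plasma and urine were collected from patients before treatment and after day 8 and day 28 of oral test compound dosing, and analysed at a central commercial laboratory. ELISA kits were used for human VEGF (plasma and urine), ELAM-1, VCAM-1 and soluble t-PA. Soluble PAI-1 was measured by latex photometric immunoassay. Values are reported as median (range) per time point.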"}, "urinary VEGF": {"tested_on": "urinary VEGF", "test": "Angiogenesis-related factor: urinary VEGF", "type": "in vivo, human", "method_in_brief": "as §1"}, "ELAM-1": {"tested_on": "ELAM-1", "test": "Angiogenesis-related factor: ELAM-1", "type": "in vivo, human", "method_in_brief": "as §1"}, "t-PA": {"tested_on": "t-PA", "test": "Angiogenesis-related factor: t-PA", "type": "in vivo, human", "method_in_brief": "as §1"}, "VCAM-1": {"tested_on": "VCAM-1", "test": "Angiogenesis-related factor: VCAM-1", "type": "in vivo, human", "method_in_brief": "as §1"}, "[3]": {"details": "100 mg/m^2 after meals, previous clinical study; cited from earlier work"}, "[4]": {"tested_on": "liver cytochrome P450, CYP1A1/2", "details": "non-clinical studies; cited from earlier work"}, "[5]": {"details": "1st dose, 500 mg/m^2, n=3, mean ± SD"}, "[6]": {"details": "56th dose, 500 mg/m^2, n=3, mean ± SD"}, "[7]": {"details": "3rd dose, 500 mg/m^2, n=3, mean ± SD"}}, "note": "Marks after values point to notes of the source that are not given here.", "data": [{"smiles": "Cc1[nH]c(/C=C2\\C(=O)Nc3ccccc32)c(C)c1CCC(=O)O", "note": "[TSU-68, (Z)-5-[(1,2-dihydro-2-oxo-3H-indol-3-ylidene)methyl]-2,4-dimethyl-1H-pyrrole-3-propanoic acid]", "values": [{"measurement": "AUC", "setting": "[1]; 400 mg/m^2 t.i.d., AUC Day 28, Pt 20, Colon ca., t.i.d. 400 mg/m^2 (1,800 mg/day)", "value": 46800, "unit": "ng·h/mL"}, {"measurement": "AUC(0-t)", "setting": "[1]; [5]", "value": "103000 ± 45600", "unit": "ng·h/mL"}, {"measurement": "AUC(0-t)", "setting": "[1]; [6]", "value": "43200 ± 18700", "unit": "ng·h/mL"}, {"measurement": "Cmax", "setting": "[1]; [5]", "value": "22500 ± 10000", "unit": "ng/mL"}, {"measurement": "Cmax", "setting": "[1]; [7]", "value": "8790 ± 2920", "unit": "ng/mL"}, {"measurement": "Cmax", "setting": "[1]; [6]", "value": "7510 ± 3460", "unit": "ng/mL"}, {"measurement": "half-life", "setting": "[1]; [5]", "value": "2.35 ± 0.599", "unit": "h"}, {"measurement": "half-life", "setting": "[1]; [7]", "value": "3.33 ± 1.16", "unit": "h"}, {"measurement": "half-life", "setting": "[1]; 56th dose, 500 mg/m^2, N = 1", "value": 1.82, "unit": "h"}, {"measurement": "Tmax", "setting": "[1]; [5]", "value": "4 ± 1.73", "unit": "h"}, {"measurement": "Tmax", "setting": "[1]; [7]", "value": "4.33 ± 1.53", "unit": "h"}, {"measurement": "Tmax", "setting": "[1]; [6]", "value": "3.17 ± 1.44", "unit": "h"}, {"measurement": "AUC", "setting": "[1]; 500 mg/m^2 b.i.d., AUC Day 28, Pt 11, Colon ca., b.i.d. 500 mg/m^2 (1,600 mg/day)", "value": 44600, "unit": "ng·h/mL"}, {"measurement": "T 1/2", "setting": "[1]; t.i.d. after meal, 84th dose, 200 mg/m^2, N = 5, mean ± SD", "value": "4.773 ± 2.221^e h"}, {"measurement": "AUC0–t", "setting": "[1]; t.i.d. after meal, 84th dose, 200 mg/m^2, n=6, mean ± SD", "value": "24.75 ± 13.69", "unit": "h"}, {"measurement": "Urinary excretion of TSU-68", "setting": "[2]", "value": "below 1 % of dose"}, {"measurement": "NC patients", "setting": "solid tumors; 10/23 evaluable patients", "value": 43.5, "unit": "%"}, {"measurement": "Tumor control rate", "setting": "solid tumors; 10/23 patients", "value": 43.5, "unit": "%"}, {"measurement": "PR patient", "setting": "solid tumors; 23 evaluable patients", "value": "not found"}, {"measurement": "TTP (time to progression)", "setting": "solid tumors; Pt 1, Cervical ca., b.i.d. 200 mg/m^2 (800 mg/day)", "value": 162, "unit": "days"}, {"measurement": "TTP (time to progression)", "setting": "solid tumors; Pt 2, NSCLC, b.i.d. 200 mg/m^2 (800 mg/day)", "value": 64, "unit": "days"}, {"measurement": "TTP (time to progression)", "setting": "solid tumors; Pt 4, SCLC, b.i.d. 400 mg/m^2 (1,200 mg/day)", "value": "≥ 29", "unit": "days"}, {"measurement": "TTP (time to progression)", "setting": "solid tumors; Pt 8, Cholecystis ca., b.i.d. 400 mg/m^2 (1,200 mg/day)", "value": 61, "unit": "days"}, {"measurement": "TTP (time to progression)", "setting": "solid tumors; Pt 9, NSCLC, b.i.d. 400 mg/m^2 (1,200 mg/day)", "value": "≥ 29", "unit": "days"}, {"measurement": "TTP (time to progression)", "setting": "solid tumors; Pt 14, Soft tissue sa., t.i.d. 200 mg/m^2 (600 mg/day)", "value": "≥ 254", "unit": "days"}, {"measurement": "TTP (time to progression)", "setting": "solid tumors; Pt 17, NSCLC, t.i.d. 200 mg/m^2 (1,200 mg/day)", "value": 65, "unit": "days"}, {"measurement": "TTP (time to progression)", "setting": "solid tumors; Pt 19, NSCLC, t.i.d. 400 mg/m^2 (2,400 mg/day)", "value": "≥ 28", "unit": "days"}, {"measurement": "TTP (time to progression)", "setting": "solid tumors; Pt 20, Colon ca., t.i.d. 400 mg/m^2 (1,800 mg/day)", "value": "≥ 217", "unit": "days"}, {"measurement": "TTP (time to progression)", "setting": "solid tumors; Pt 23, Colon ca., t.i.d. 400 mg/m^2 (1,800 mg/day)", "value": "≥ 28", "unit": "days"}, {"measurement": "Median survival period", "setting": "solid tumors; all dose levels", "value": 218, "unit": "days"}, {"measurement": "Median time to progression", "setting": "solid tumors; all dose levels", "value": 28, "unit": "days"}, {"measurement": "Change of plasma VEGF at day 28 compared to baseline", "setting": "plasma VEGF; PD patients (13 pts.), Wilcoxon signed rank-sum test", "value": "significantly increasing"}, {"measurement": "Plasma VEGF, median", "setting": "plasma VEGF; day 8, 23 patients", "value": 55, "unit": "pg/mL"}, {"measurement": "Plasma VEGF, range", "setting": "plasma VEGF; day 8, 23 patients", "value": "<31 to 278", "unit": "pg/mL"}, {"measurement": "Plasma VEGF, median", "setting": "plasma VEGF; day 28, 22 patients", "value": 63, "unit": "pg/mL"}, {"measurement": "Plasma VEGF, range", "setting": "plasma VEGF; day 28, 22 patients", "value": "<31 to 270", "unit": "pg/mL"}, {"measurement": "Urinary VEGF, median", "setting": "urinary VEGF; day 8, 23 patients", "value": 144, "unit": "pg/mL"}, {"measurement": "Urinary VEGF, range", "setting": "urinary VEGF; day 8, 23 patients", "value": "<31 to 1210", "unit": "pg/mL"}, {"measurement": "Urinary VEGF, median", "setting": "urinary VEGF; day 28, 22 patients", "value": 162.5, "unit": "pg/mL"}, {"measurement": "Urinary VEGF, range", "setting": "urinary VEGF; day 28, 22 patients", "value": "68 to 730", "unit": "pg/mL"}, {"measurement": "ELAM-1, median", "setting": "ELAM-1; day 8, 23 patients", "value": 50, "unit": "ng/mL"}, {"measurement": "ELAM-1, range", "setting": "ELAM-1; day 8, 23 patients", "value": "13 to 136", "unit": "ng/mL"}, {"measurement": "ELAM-1, median", "setting": "ELAM-1; day 28, 22 patients", "value": 45.5, "unit": "ng/mL"}, {"measurement": "ELAM-1, range", "setting": "ELAM-1; day 28, 22 patients", "value": "17 to 114", "unit": "ng/mL"}, {"measurement": "t-PA, median", "setting": "t-PA; day 8, 23 patients", "value": 7.2, "unit": "ng/mL"}, {"measurement": "t-PA, range", "setting": "t-PA; day 8, 23 patients", "value": "3.3 to 14.3", "unit": "ng/mL"}, {"measurement": "t-PA, median", "setting": "t-PA; day 28, 22 patients", "value": 6.8, "unit": "ng/mL"}, {"measurement": "t-PA, range", "setting": "t-PA; day 28, 22 patients", "value": "2.9 to 13.5", "unit": "ng/mL"}, {"measurement": "VCAM-1, median", "setting": "VCAM-1; day 8, 23 patients", "value": 562, "unit": "ng/mL"}, {"measurement": "VCAM-1, range", "setting": "VCAM-1; day 8, 23 patients", "value": "303–1,140 ng/ml"}, {"measurement": "VCAM-1, median", "setting": "VCAM-1; day 28, 22 patients", "value": 545.5, "unit": "ng/mL"}, {"measurement": "VCAM-1, range", "setting": "VCAM-1; day 28, 22 patients", "value": "355 to 988", "unit": "ng/mL"}, {"measurement": "Absolute bioavailability", "setting": "[3]", "value": 42, "unit": "%"}, {"measurement": "Effect on liver cytochrome P450, CYP1A1/2 involved in its own metabolism", "setting": "[4]", "value": "induction"}]}]}
